Experimental data from different studies.
Protocols differ between the studies behind these lines.

The concentration of `NCc1cc2c(cc1F)C(=O)N(C1CCC(=O)NC1=O)C2` (stereo not drawn) is reported as 2.8 ng/mL (male CD-1 mouse, plasma; intravenous, 1 mg/kg, 4 h).
With `Cc1nc2ccc(OCc3ccc(C(F)(F)F)cc3)cc2[nH]1` the concentration was 2.7 ng/g (male BALB/c mouse, brain; oral, 10 mg/kg, 72 h).
`CC1(C)NC(=O)N(c2ccc(F)c(Br)c2)C1=O` gave a concentration of 1110 ng/mL (male Swiss mouse, plasma; oral, 100 mg/kg, 48 h).
The concentration of `Fc1ccc(Oc2ccc(Nc3ccc4ncc(OCC5CCNCC5)nc4c3)cc2)cc1` is reported as 1700 nM (SCID mouse, plasma; intraperitoneal, 50 mg/kg, 24 h).
The concentration of `Cc1ccc2c(c1)C(=O)[C@]1(O)CCN(c3ccc4nc(C)ccc4c3)C1=N2` is reported as 700 nM (mouse, plasma; intraperitoneal, 10 mg/kg, 30 min).
`CC(C)n1ncc2c(C(=O)NCC3(C)CNC3)cc(C3CC3)nc21` has a concentration of 2660 ng/mL (female BALB/c mouse, plasma; intraperitoneal, 50 mg/kg, 1 h).
The concentration of `CCOC(=O)c1c(NC(=O)CNC(C)C)sc2c1CCCCC2` is reported as 15800 ng/g (male mouse, brain; intraperitoneal, 100 mg/kg, 30 min).
With `O=C1CCC(N2Cc3cc(CO)c(F)cc3C2=O)C(=O)N1` (stereo not drawn) the concentration was 1.7 ng/mL (male CD-1 mouse, plasma; intravenous, 1 mg/kg, 4 h).
`OCc1nc2ccc(NCc3ccc(C(F)(F)F)cc3)cc2[nH]1` gave a concentration of 26.1 ng/g (male BALB/c mouse, brain; intravenous, 1 mg/kg, 6 h).
The concentration of `CC(C)(C)S(=O)(=O)c1cc2c(Nc3ccc4scnc4c3)ncnc2cc1OCCOP(=O)(O)O` is reported as 145 ng/mL (BALB/c mouse, plasma; oral, 10 mg/kg, 2 h).
`O=C1CCC(N2Cc3cc(C4CCN(Cc5ccccc5)CC4)ccc3C2=O)C(=O)N1` (stereo not drawn) has a concentration of 49.6 ng/mL (male CD-1 mouse, plasma; oral, 3 mg/kg, 4.98 min).
With `CC1(C)NC(=O)N(c2ccc(F)c(S(C)(=O)=O)c2)C1=O` the concentration was 31900 ng/mL (male Swiss mouse, plasma; oral, 100 mg/kg, 1 h).
`O=Cc1cc2c(cc1F)C(=O)N(C1CCC(=O)NC1=O)C2` (stereo not drawn) has a concentration of 17.2 ng/mL (male CD-1 mouse, plasma; intravenous, 1 mg/kg, 1.02 min).
`CN(C)C(=O)c1cc2cnc(Nc3ccc(-c4ccc5c(=O)cc(N6CCOCC6)oc5c4)cc3)nc2n1C1CCCC1` has a concentration of 108 ng/g (BALB/c mouse, brain; oral, 20 mg/kg, 2 h, single dose).
`CC(C)c1cc(C(=O)NCCN)c2cnn(C(C)C)c2n1` gave a concentration of 2010 ng/mL (female BALB/c mouse, plasma; intraperitoneal, 50 mg/kg, 15 min).
